Results from ChEMBL document CHEMBL4619723, “New CDK8 inhibitors as potential anti-leukemic agents - Design, synthesis and biological evaluation” (Bioorg Med Chem, 2020).

What was measured:
[1] = target: Non-receptor tyrosine-protein kinase TNK1 (Homo sapiens) (UniProt Q13470); experiment: Inhibition of biotinylated ligand binding to wild-type human full length TNK1 (M1 to P661 residues) expressed in bacterial expression system at 50 nM measured after 1 hr by kinomescan assay relative to control
Summary of the method: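 Kinase-tagged T7 phage was grown in an E. coli BL21-derived host at 32 °C until lysis, and the lysate was clarified. Kinase was bound to streptavidin beads carrying a biotinylated ligand, with test compound at 50 nM (final DMSO), in binding buffer for 1 h at rt. Bound kinase was eluted and quantified by qPCR. Result is POC relative to the DMSO (100%) and control-compound (0%) references.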

[2] = Selectivity ratio of EC50 for rat H9c2 cells to EC50 for human MOLM13 cells; type: toxicity; conditions: H9c2 cells versus MOLM13 cells, read-out: Ratio EC50
[3] = Selectivity ratio of EC50 for rat H9c2 cells to EC50 for human MV4-11 cells; type: toxicity; conditions: H9c2 cells versus MV4-11 cells, read-out: Ratio EC50

Sequence of Non-receptor tyrosine-protein kinase TNK1 (Homo sapiens) (Q13470 whole entry, the tested form may be a part): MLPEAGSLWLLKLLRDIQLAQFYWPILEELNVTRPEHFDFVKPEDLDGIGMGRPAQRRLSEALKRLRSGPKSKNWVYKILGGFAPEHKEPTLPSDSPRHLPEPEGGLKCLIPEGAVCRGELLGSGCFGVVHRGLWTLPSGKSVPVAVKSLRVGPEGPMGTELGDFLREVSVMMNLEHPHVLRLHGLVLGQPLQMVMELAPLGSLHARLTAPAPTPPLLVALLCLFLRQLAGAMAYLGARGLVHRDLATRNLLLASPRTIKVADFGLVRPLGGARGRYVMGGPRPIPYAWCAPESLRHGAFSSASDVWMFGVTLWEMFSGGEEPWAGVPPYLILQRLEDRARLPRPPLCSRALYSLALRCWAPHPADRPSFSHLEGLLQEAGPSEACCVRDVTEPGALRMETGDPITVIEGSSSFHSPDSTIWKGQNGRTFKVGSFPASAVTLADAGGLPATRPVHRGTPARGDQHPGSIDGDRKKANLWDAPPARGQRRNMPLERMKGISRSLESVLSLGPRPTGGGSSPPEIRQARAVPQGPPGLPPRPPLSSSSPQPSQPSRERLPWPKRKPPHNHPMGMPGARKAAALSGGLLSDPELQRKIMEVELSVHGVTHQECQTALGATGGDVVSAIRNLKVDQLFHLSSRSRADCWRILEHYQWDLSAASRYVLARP

CN(C)[C@@H]1CC[C@@]2(C)[C@@H](CC[C@@H]3[C@@H]2CC[C@]2(C)C(c4cccc5cnccc45)=CC[C@@H]32)C1
inhibition [1]: > 80% | selectivity ratio [2]: 3 to 4 | selectivity ratio [3]: 3 to 4
